Results from different studies.
Nuclear receptor subfamily 4 group A member 2: Nuclear receptor subfamily 4 group A member 2 (Homo sapiens, UniProt P43354)
P2RY14: P2Y purinoceptor 14 (P2RY14, Homo sapiens, UniProt Q15391)
ADRA1B: Alpha-1B adrenergic receptor (ADRA1B, Homo sapiens, UniProt P35368)

CCN(CC)Cc1cc(Nc2ccnc3cc(Cl)ccc23)ccc1O — Kd (Nuclear receptor subfamily 4 group A member 2; binding; ITC): 2700 nM
Cn1nccc1-c1ccc(-c2cc(C(=O)O)cc3cc(-c4ccc(C(F)(F)F)cc4)ccc23)cc1 — Ki (P2RY14; ligand displacement in cells; flow cytometry): 28.4 nM
COc1cccc2c(Nc3ccc4[nH]c(C(=O)N/N=C/c5ccc(SC)cc5)cc4c3)cc(C)nc12 — Kd (Nuclear receptor subfamily 4 group A member 2; binding; ITC): 2800 nM
CCC1c2ccsc2CCN1Cc1nc2ccc(Cl)cc2n1CCO (stereo not drawn) — Kd (DDB1- and CUL4-associated factor 1 (DCAF1, Homo sapiens, UniProt Q9Y4B6); binding; SPR): 20000 nM
O=C(O)c1cc(-c2ccc(-c3ccncc3)cc2)c2ccc(-c3ccc(C(F)(F)F)cc3)cc2c1 — Ki (P2RY14; ligand displacement in cells; flow cytometry): 23.7 nM
Cc1cc(Oc2ncccc2CN2CCN(C(c3ccccc3)c3ccccc3)CC2)ccc1-c1c(C)c(=O)[nH]c(=O)n1C — Ki (ADRA1B; ligand displacement; radioligand): 721 nM
Cc1onc(-c2ccccc2)c1-c1ccc(S(N)(=O)=O)cc1 — Kd (Nuclear receptor subfamily 4 group A member 2; binding; ITC): 1200 nM
O=C(O)c1cc(-c2ccc(-c3ccc(Cl)s3)cc2)c2ccc(-c3ccc(C(F)(F)F)cc3)cc2c1 — Ki (P2RY14; ligand displacement in cells; flow cytometry): 1190 nM
CCCCCCCCCCCCCCCC(=O)OC[C@H](COP(=O)(O)O[C@H]1[C@H](O)[C@@H](OP(=O)(O)O)[C@H](OP(=O)(O)O)[C@@H](OP(=O)(O)O)[C@H]1O)OC(=O)CCCCCCCCCCCCCCC — Kd (Heat shock protein beta-1 (HSPB1, Homo sapiens, UniProt P04792); binding; MST): 188 nM
Cc1cc(Oc2ncccc2CN2CCN(c3cccc(Cl)c3)CC2)ccc1-c1c(C)c(=O)[nH]c(=O)n1C — Ki (ADRA1B; ligand displacement; radioligand): 646 nM
O=C(O)c1cc(-c2ccc(-n3nncc3CCOP(=O)(O)O)cc2)c2ccc(-c3ccc(C(F)(F)F)cc3)cc2c1 — Ki (P2RY14; ligand displacement in cells; flow cytometry): 91.3 nM
Cc1cc(Oc2ncccc2CN2CCN(c3ccccc3[N+](=O)[O-])CC2)ccc1-c1c(C)c(=O)[nH]c(=O)n1C — Ki (ADRA1B; ligand displacement; radioligand): 2920 nM
O=C(O)c1cc(-c2ccc(-c3c[nH]nn3)cc2)c2ccc(-c3ccc(C(F)(F)F)cc3)cc2c1 — Ki (P2RY14; ligand displacement in cells; flow cytometry): 2.15 nM
Cc1cc(Oc2ncccc2CN2CCN(c3ccc(Cl)cc3)CC2)ccc1-c1c(C)c(=O)[nH]c(=O)n1C — Ki (ADRA1B; ligand displacement; radioligand): 2590 nM
CN1C(C(=O)Nc2ccccn2)=C(O)c2sc(Cl)cc2S1(=O)=O — Kd (Nuclear receptor subfamily 4 group A member 2; binding; ITC): 1400 nM
